Laboratory results reported in ChEMBL document CHEMBL2203053, “DNA binding acridine-thiazolidinone agents affecting intracellular glutathione” (Bioorg Med Chem, 2012).
One block for each compound: values may come before it. Activity calls are given as the source filed them. No cut-off for these calls is given here.

Legend:
Nucleic Acid [1] = test: Binding affinity to calf thymus DNA assessed as binding constant by spectrofluorimetry based McGhee von Hippel method; assay type: nucleic-acid assay; conditions: Bos taurus
In short: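 Fluorescence titration used compound at 26.7 µM in 0.01 M Tris buffer (pH 7.4, 24 °C). ctDNA was added stepwise from 0 to 32 µM bp at 2 µM intervals until spectra stopped changing. Excitation was 384 nm and emission was read at 410–470 nm. Binding constant K was derived by the McGhee–von Hippel method from Scatchard plot data.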

HL-60 [2] = test: Cytotoxicity against human HL60 cells after 72 hrs using trypan blue exclusion staining by DCC method; assay type: functional, cell-based; conditions: HL-60, 72 h
In short: (§1)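 For trypan blue dye-exclusion direct cell counting, HL-60 cells were seeded at 1 × 10⁵ cells/mL. Compound at 0–10 µM, or 1% DMSO control, was added after 24 h. Viable counts were taken after 24, 48 and 72 h. IC50 (50% inhibition of viability) came from growth curves, as mean ± S.D., n = 3.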

HL-60 [3] = test: Induction of necrosis in human HL60 cells assessed as cell shrinking at 5 uM after 24 hrs by propidium iodide staining based fluorescence microscopy; assay type: functional
HL-60 [4] = test: Cytotoxicity against BSO pretreated human HL60 cells assessed as cell viability at 3 uM treated 6 hrs after BSO addition measured after 48 hrs by trypan blue exclusion assay; assay type: functional, cell-based
In short: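 HL-60 cells were pretreated 6 h with L-buthionine-sulfoximine (10 µM), then exposed to 1.5, 3.0 or 1.0 µM compound for 48 h. Viable cells were counted by trypan blue staining and expressed as percentage of all cells.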

HL-60 [5] = test: Decrease in intracellular glutathione level in human HL60 cells at 2 uM after 24 hrs by spectrophotometric analysis; assay type: functional, cell-based
HL-60 [6] = test: Decrease in intracellular glutathione level in human HL60 cells at 2 uM after 2 hrs by spectrophotometric analysis; assay type: functional, cell-based
A2780 [7] = test: Drug uptake in human A2780 cells at 5 uM after 4 hrs by Hoechst staining based fluorescence microscopy; assay type: ADME, cell-based; conditions: a2780, 4 h
HL-60 [8] = test: Drug uptake in human HL60 cells at 5 uM after 4 hrs by Hoechst staining based fluorescence microscopy; assay type: ADME, cell-based; conditions: hl-60, 4 h
In short: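 HL-60 cells were exposed to 5 µM for 4 h at 37 °C, 5% CO₂, then washed in PBS. Intrinsic blue fluorescence was viewed by optical and fluorescence microscopy. Untreated control cells were stained with Hoechst 33342 (10 µM, 10 min).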

A2780 [9] = test: Cytotoxicity against human A2780 cells after 72 hrs by MTT assay; assay type: functional, cell-based; conditions: A2780, 72 h
In short: (§2)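 HL-60, L1210 and A2780 cells were grown in RPMI 1640 with 10% FBS, penicillin and streptomycin at 37 °C, 5% CO₂; HL-60 and A2780 medium also had 2 mM glutamine. Cells were exposed to 0–30 µM for 48 or 72 h. Viability was read by MTT microculture tetrazolium assay and IC50 was determined.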

HL-60 [10] = test: Cytotoxicity against human HL60 cells after 48 hrs using trypan blue exclusion staining by DCC method; assay type: functional, cell-based; conditions: HL-60, 48 h; in short: as §1
A2780 [11] = test: Cytotoxicity against human A2780 cells after 48 hrs by MTT assay; assay type: functional, cell-based; conditions: A2780, 48 h; in short: as §2
L1210 [12] = test: Cytotoxicity against mouse L1210 cells after 72 hrs by MTT assay; assay type: functional, cell-based; conditions: L1210, 72 h; in short: as §2
L1210 [13] = test: Cytotoxicity against mouse L1210 cells after 48 hrs by MTT assay; assay type: functional, cell-based; conditions: L1210, 48 h; in short: as §2
HL-60 [14] = test: Cytotoxicity against human HL60 cells after 48 hrs by MTT assay; assay type: functional, cell-based; conditions: HL-60, 48 h; in short: as §2
HL-60 [15] = test: Cytotoxicity against human HL60 cells after 72 hrs by MTT assay; assay type: functional, cell-based; conditions: HL-60, 72 h; in short: as §2
Nucleic Acid [16] = test: Ratio of acridine orange K to compound K for calf thymus DNA by spectrofluorimetry based McGhee von Hippel method; assay type: nucleic-acid assay; conditions: Bos taurus
Nucleic Acid [17] = test: Ratio of daunomycin K to compound K for calf thymus DNA by spectrofluorimetry based McGhee von Hippel method; assay type: nucleic-acid assay; conditions: Bos taurus
Nucleic Acid [18] = test: Ratio of proflavine K to compound K for calf thymus DNA by spectrofluorimetry based McGhee von Hippel method; assay type: nucleic-acid assay; conditions: Bos taurus
Nucleic Acid [19] = test: Binding affinity to calf thymus DNA assessed as melting temperature at 5 uM at pH 7.1 by thermal denaturation assay; assay type: nucleic-acid assay; conditions: Bos taurus
Nucleic Acid [20] = test: Binding affinity to calf thymus DNA assessed as hypochromicity at 25 uM by UV-visible spectrophotometry; assay type: nucleic-acid assay; conditions: Bos taurus
In short: (§3)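 Absorption spectra were taken in 0.01 M Tris buffer, pH 7.4. Compounds were diluted from DMSO stock to a final 25 µM. Sonicated calf thymus DNA in TE buffer was added at 0–30 µM bp, with concentration set by A260. Shift of λmax (free vs bound) and % hypochromicity were recorded.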

Nucleic Acid [21] = test: Binding affinity to calf thymus DNA assessed as bathochromic shift at 25 uM by UV-visible spectrophotometry; assay type: nucleic-acid assay; conditions: Bos taurus; in short: as §3

K (Nucleic Acid [1]): 3.19 ×10⁵ /M
Compound: CN(C)c1ccc2cc3ccc(N(C)C)cc3nc2c1

Drug uptake (A2780 [7]): Active | Drug uptake (HL-60 [8]): Active | Ratio (Nucleic Acid [16]): 10 | Ratio (Nucleic Acid [17]): 10 | Ratio (Nucleic Acid [18]): 10 | K (Nucleic Acid [1]): 1.37 ×10⁶ /M | Tm (Nucleic Acid [19]): 74 °C | Activity (Nucleic Acid [20]): 31.2% | Activity (Nucleic Acid [21]): Active
Compound: COC(=O)/C=C1\S/C(=N\c2c3ccccc3nc3ccccc23)N(C(C)(C)C)C1=O
IC50 (HL-60 [2]): 2.8 µM | Activity (HL-60 [3]): Active | Activity (HL-60 [4]): Active | Activity (HL-60 [5]): inactive | Activity (HL-60 [6]): Active | IC50 (A2780 [9]): 23.7 µM | IC50 (HL-60 [10]): 3.5 µM | IC50 (A2780 [11]): > 30 µM | IC50 (L1210 [12]): 20.9 µM | IC50 (L1210 [13]): 17.9 µM | IC50 (HL-60 [14]): 5.4 µM | IC50 (HL-60 [15]): 3.7 µM
